Test system: Japanese patients with solid tumors
Assay: Phase I dose-escalation study: safety, tolerability, DLT and MTD
Format: in vivo, human
Conditions: for Tolerability: dose level of up to 90 mg
Procedure, shortened: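 Oral test compound (tosylate salt) was given QD on days 1–21 of 28-day cycles in cohorts of 3–6 patients at 60, 90 or 120 mg. Escalation used a modified continual reassessment method (Bayesian logistic regression, escalation with overdose control). DLT window was cycle 1 (28 days). AEs were coded with MedDRA 18.0 and graded by CTCAE v4.0 (Japanese). Analysis covered patients receiving ≥1 dose.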

[1] = Cohort 3 120 mg/d (n = 4), All grades
[2] = Cohort 3 120 mg/d (n = 4), Grade ≥ 3

CC1(C)CCC2(CC1)N[C@@H](C(=O)N[C@@H]1CC[C@@H](C(N)=O)OC1)[C@H](c1ccnc(Cl)c1F)[C@]21C(=O)Nc2cc(Cl)ccc21 [milademetan, Milademetan]
2 (11.1) n (%): TEAE: Alanine aminotransferase increased (Total (n = 18), Grade ≥ 3) | TEAE: Hyponatremia (Total (n = 18), Grade ≥ 3)
50.0%: TEAE: anemia, frequency (all 18 patients, all grades) | TEAE: fatigue, frequency (all 18 patients, all grades) | TEAE: white blood cell count decreased, frequency (all 18 patients, all grades)
90 mg: Maximum tolerated dose (MTD) (once-daily 21/28-day schedule) | Recommended dose for phase II (once-daily 21/28-day schedule)
5 (27.8) n (%): TEAE: Constipation (Total (n = 18), All grades) | TEAE: Diarrhea (Total (n = 18), All grades) | TEAE: Hyponatremia (Total (n = 18), All grades) | TEAE: Neutrophil count decreased (Total (n = 18), All grades) | TEAE: Vomiting (Total (n = 18), All grades)
1 (25.0) n (%): TEAE: Pyrexia [1] | TEAE: Sepsis [1] | TEAE: Alanine aminotransferase increased [2] | TEAE: Aspartate aminotransferase increased [2] | TEAE: Disease progression [2] | TEAE: Hyponatremia [2] | TEAE: Lymphocyte count decreased [2] | TEAE: Neutrophil count decreased [2] | TEAE: Sepsis [2] | TEAE: White blood cell count decreased [2]
8 (44.4) n (%): TEAE: Hypoalbuminemia (Total (n = 18), All grades)
6 n: Dose interruption because of nausea (all cohorts)
4 (22.2) n (%): TEAE: Alanine aminotransferase increased (Total (n = 18), All grades) | TEAE: Aspartate aminotransferase increased (Total (n = 18), All grades) | TEAE: Lymphocyte count decreased (Total (n = 18), All grades) | TEAE: Pyrexia (Total (n = 18), All grades) | TEAE: Platelet count decreased (Total (n = 18), Grade ≥ 3)
38.9%: Drug-related TEAE: anemia, frequency (all 18 patients)
well tolerated: Tolerability (once-daily 21/28-day schedule)
90 mg/day: Maximum tolerated dose (MTD) (days 1 to 21 of a 28-day cycle)
9 (50.0) n (%): TEAE: Anemia (Total (n = 18), All grades) | TEAE: Fatigue (Total (n = 18), All grades) | TEAE: White blood cell count decreased (Total (n = 18), All grades)
No patients required a dose reduction: Dose reduction due to TEAEs (all cohorts)
1 (5.6) n (%): TEAE: Disease progression (Total (n = 18), All grades) | TEAE: Hypophosphataemic rickets (Total (n = 18), All grades) | TEAE: Jaundice cholestatic (Total (n = 18), All grades) | TEAE: Lymphangiosis carcinomatosa (Total (n = 18), All grades) | TEAE: Sepsis (Total (n = 18), All grades) | TEAE: Urinary tract infection (Total (n = 18), All grades) | TEAE: Aspartate aminotransferase increased (Total (n = 18), Grade ≥ 3) | TEAE: Disease progression (Total (n = 18), Grade ≥ 3) | TEAE: Hypophosphataemic rickets (Total (n = 18), Grade ≥ 3) | TEAE: Jaundice cholestatic (Total (n = 18), Grade ≥ 3) | TEAE: Lymphangiosis carcinomatosa (Total (n = 18), Grade ≥ 3) | TEAE: Lymphocyte count decreased (Total (n = 18), Grade ≥ 3) | TEAE: Neutrophil count decreased (Total (n = 18), Grade ≥ 3) | TEAE: Sepsis (Total (n = 18), Grade ≥ 3) | TEAE: Urinary tract infection (Total (n = 18), Grade ≥ 3) | TEAE: White blood cell count decreased (Total (n = 18), Grade ≥ 3)
generally safe and well tolerated: Tolerability (once-daily 21/28-day schedule, listed as Milademetan)
18 patients: Patients with at least one drug-related TEAE (of 18 patients)
ten patients: Dose interruptions (all cohorts)
3 n: Grade ≥ 3 TEAE: anemia (all 18 patients)
3 (16.7) n (%): TEAE: Anemia (Total (n = 18), Grade ≥ 3)
11 (61.1) n (%): TEAE: Decreased appetite (Total (n = 18), All grades) | TEAE: Platelet count decreased (Total (n = 18), All grades)
13 (72.2) n (%): TEAE: Nausea (Total (n = 18), All grades)
Three patients withdrew: Withdrawal from the study because of TEAEs (one in 90-mg cohort, two in 120-mg cohort)
no clinically relevant changes: Changes in laboratory parameters (other than platelet count decreased), vital signs, electrocardiogram (hematology, blood chemistry, coagulation, urinalysis, vital signs, ECG)
2 (50.0) n (%): TEAE: Lymphocyte count decreased [1] | TEAE: Neutrophil count decreased [1] | TEAE: Vomiting [1] | TEAE: White blood cell count decreased [1]
Six patients: Patients who developed serious TEAEs (four at 90 mg, one at 60 mg, one at 120 mg, eight serious TEAEs)
3 (75.0) n (%): TEAE: Nausea [1] | TEAE: Platelet count decreased [1] | TEAE: Platelet count decreased [2]
2 n: Grade ≥ 3 TEAE: ALT increased (all 18 patients) | Grade ≥ 3 TEAE: hyponatremia (all 18 patients) | Dose interruption because of decreased appetite (all cohorts)
72.2%: TEAE: nausea, frequency (all 18 patients, all grades)
61.1%: TEAE: decreased appetite, frequency (all 18 patients, all grades) | TEAE: platelet count decreased, frequency (all 18 patients, all grades)
4 n: Grade ≥ 3 TEAE: platelet count decreased (all 18 patients) | Dose interruption because of platelet count decreased (all cohorts)
0 (0.0) n (%): TEAE: Hypophosphataemic rickets [1] | TEAE: Jaundice cholestatic [1] | TEAE: Lymphangiosis carcinomatosa [1] | TEAE: Urinary tract infection [1] | TEAE: Anemia [2] | TEAE: Constipation [2] | TEAE: Decreased appetite [2] | TEAE: Diarrhea [2] | TEAE: Fatigue [2] | TEAE: Hypoalbuminemia [2] | TEAE: Hypophosphataemic rickets [2] | TEAE: Jaundice cholestatic [2] | TEAE: Lymphangiosis carcinomatosa [2] | TEAE: Nausea [2] | TEAE: Pyrexia [2] | TEAE: Urinary tract infection [2] | TEAE: Vomiting [2] | TEAE: Constipation (Total (n = 18), Grade ≥ 3) | TEAE: Decreased appetite (Total (n = 18), Grade ≥ 3) | TEAE: Diarrhea (Total (n = 18), Grade ≥ 3) | TEAE: Fatigue (Total (n = 18), Grade ≥ 3) | TEAE: Hypoalbuminemia (Total (n = 18), Grade ≥ 3) | TEAE: Nausea (Total (n = 18), Grade ≥ 3) | TEAE: Pyrexia (Total (n = 18), Grade ≥ 3) | TEAE: Vomiting (Total (n = 18), Grade ≥ 3)
33.3%: Serious TEAEs, percentage of patients (six out of 18 patients)

Reference: article PMC8177775 (Cancer Science, 2021)
